From ChEMBL document CHEMBL1139350, “Modulation of Wnt signaling through inhibition of secreted frizzled-related protein I (sFRP-1) with N-substituted piperidinyl diphenylsulfonyl sulfonamides” (J Med Chem, 2009)

Columns and labels:
Format in all cases: ADME, Microsome
[1] = Metabolic stability in human liver microsomes assessed as half life
Method in brief: (§1)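 Stability in human or rat liver microsomes with compound at 1 µM, from DMSO solution.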

[2] = Metabolic stability in rat liver microsomes assessed as half life; method in brief: as §1
[3] = Metabolic stability in human liver microsomes assessed as half life in presence of NADPH
Method in brief: (§2)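 Advanced stability in human or rat liver microsomes run with NADPH, with and without UDPGA, on compound from 1 µM DMSO solution.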

[4] = Metabolic stability in rat liver microsomes assessed as half life in presence of NADPH; method in brief: as §2

SMILES	half-life [1] [min]	half-life [2] [min]	half-life [3] [min]	half-life [4] [min]
CC(C)(C)OC(=O)N1CCC[C@H]1C(=O)N1CCC(NS(=O)(=O)c2cc(S(=O)(=O)c3ccccc3)ccc2C(F)(F)F)CC1	> 1	> 1	–	–
CC(C)(C)CCN1CCC[C@H]1C(=O)N1CCC(NS(=O)(=O)c2cc(S(=O)(=O)c3ccccc3)ccc2C(F)(F)F)CC1	> 5	> 8	–	–
CC(C)(C)CC(=O)N1CCC[C@H]1C(=O)N1CCC(NS(=O)(=O)c2cc(S(=O)(=O)c3ccccc3)ccc2C(F)(F)F)CC1	> 1	> 3	–	–
O=S(=O)(NC1CCNCC1)c1cc(S(=O)(=O)c2ccccc2)ccc1C(F)(F)F	–	–	> 60	> 60
CC(C)(C)NC(=O)N1CCC[C@H]1C(=O)N1CCC(NS(=O)(=O)c2cc(S(=O)(=O)c3ccccc3)ccc2C(F)(F)F)CC1	> 2	> 3	–	–
